Bioassay records (PubChem BioAssay)
CCR6 antagonist: CCR6 (human) receptor antagonism. 340,000 compounds, 0.49% hits. CHO-K1 CCR6 PathHunter beta-arrestin, luminescence, CCL20-stimulated. inhibition, % at 20 µM. P51684;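 active = compounds whose inhibition of the agonist-driven luminescence signal at 20 µM reaches about 50%, limit read from the data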;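 note: cells stimulated with CCL20 at 14 nM final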
APJ agonist: agonists of human APJ apelin receptor | CHO-K1 APJ PathHunter beta-arrestin, luminescence; 0% DMSO wells, 100% apelin | activation, % at 20 µM | 330,000 compounds, 0.11% hits;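 active = activation more than six SD over the plate average, tested at 20 µM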
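Test system – PathHunter CHO-K1 APJ (AGTRL-1) beta-arrestin reporter cells · Input – 1000 cells/well · Compound – single test compound dose, 20 µM final, 1% DMSO · Times – compound stimulation 90 min at 25 °C, detection 60 min · Technique – beta-gal luminescence · Read-out basis – APJ–arrestin association signal · Control set – negative DMSO alone, positive Apelin-13 at 10 nM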
Beta2AR agonist: human beta-2 adrenergic receptor agonism by FAP. P07550. Am2.2-beta2AR cells, FAP receptor internalization, flow cytometry. response, % (test concentration not listed). 340,000 compounds, 0.43% hits;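 active = response above a set limit, near 3 SD of response in nonfluorescent compounds, cut at about 42% in these data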
Target sequence (P07550 whole entry, looked up): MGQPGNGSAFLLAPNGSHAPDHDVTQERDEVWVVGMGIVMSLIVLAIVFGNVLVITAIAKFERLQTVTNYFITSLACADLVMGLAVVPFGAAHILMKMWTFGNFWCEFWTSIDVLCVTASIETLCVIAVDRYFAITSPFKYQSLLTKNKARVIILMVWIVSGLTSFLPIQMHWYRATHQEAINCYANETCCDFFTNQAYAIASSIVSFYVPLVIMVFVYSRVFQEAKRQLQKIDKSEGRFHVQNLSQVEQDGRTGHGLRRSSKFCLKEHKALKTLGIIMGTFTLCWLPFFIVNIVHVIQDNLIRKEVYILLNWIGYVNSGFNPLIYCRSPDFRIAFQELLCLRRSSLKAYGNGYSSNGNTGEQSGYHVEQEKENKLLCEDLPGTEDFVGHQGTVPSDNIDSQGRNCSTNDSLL
EBI2 antag: EBI2 (human) antagonism; EBI2 beta-arrestin recruitment, luminescence, 7a,25-OHC stimulated; inhibition, % at 5 µM; 360,000 compounds, 0.81% hits; in the data active = inhibition above about 38%;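 note: enzyme fragment complementation signal reports receptor beta-arrestin coupling in cells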
CXCR6 inh: blocks human CXCR6 beta-arrestin recruitment; AID 602244; CHO-K1 PathHunter CXCR6 beta-arrestin, luminescence; O00574; 360,000 compounds, 0.36% hits; inhibition, % at 20 µM; in the data active = inhibition above about 34%, passing the limit was not always enough;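 note: antagonist mode with CXCL16 agonist at 10 nM final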
APJ antagonist: APJ receptor antagonism; P35414; CHO-K1 APJ beta-arrestin complementation, luminescence; inhibition, % at 20 µM; 330,000 compounds, 0.32% hits; AID 2521;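 active = inhibition above about 40% at 20 µM, limit read from the data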;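 note: cells challenged with 10 nM apelin-13 agonist together with compound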
APJ antag confirm: APJ receptor antagonism confirmation; inhibition, % at 20 µM; APJ beta-arrestin recruitment, luminescence, antagonist mode; 950 compounds, 66% hits; shares compounds with APJ antagonist; in the data active = inhibition above about 50%
Each line names hits and unclear results; the compound was inactive in the other large screens (follow-up assays come after a bar, where shown). An excerpt weighted towards active compounds, which were near 1.8% of everything screened.

COc1ccc(NC(=O)CN2CCN(C3c4ccccc4-c4ccccc43)CC2)c(OC)c1	none
CCCNC(=O)c1ccccc1NC(=O)c1ccccc1N(C)S(=O)(=O)c1ccc(C)cc1	none (no result: APJ agonist, APJ antagonist)
COc1cc(/C=C2/SC(=S)N(c3c(C)n(C)n(-c4ccccc4)c3=O)C2=O)ccc1O	CCR6 antagonist 51, CXCR6 inh 51, APJ antagonist 53 | APJ antag confirm 92
COc1cc(/C=C2\SC(=S)N(N3CCOCC3)C2=O)cc(OC)c1OC	none
CCCCn1c(CNC(=O)CCC)nc2ccccc21	none
CCCCCCCc1ccc(C2NC(=S)NC3=C2C(=O)c2ccccc23)cc1 (centres undefined)	APJ antagonist 56 (no result: Beta2AR agonist, EBI2 antag, CXCR6 inh) | APJ antag confirm inactive
CC(=O)c1sc(NS(=O)(=O)c2ccc(C)cc2)nc1C	APJ antagonist 52.9 | APJ antag confirm inactive
Cc1ccc(CNC(=O)c2cc(-c3cc(C)cc(C)c3O)n[nH]2)cc1	none
COC(=O)/C=C1\SC(N2CCOCC2)=C(c2ccc(OC)cc2)C1=O	none
O=[N+]([O-])c1ccc(N=Nc2ncc[nH]2)cc1	CCR6 antagonist 68, CXCR6 inh 52, APJ antagonist 41 | APJ antag confirm 88
COc1ccc(OC)c(-n2c(SCC(=O)NCC3CCCO3)nc3ccccc3c2=O)c1 (centres undefined)	none
Cc1ccc(OCC(=O)NNC(=O)C2CCN(c3ncnc4sc(C)c(C)c34)CC2)cc1	none
CC1(C(=O)Nc2cccc(C#N)c2)CCN1C(=O)C/C=C/c1ccccc1 (centres undefined)	none (no result: CCR6 antagonist, APJ agonist, Beta2AR agonist, APJ antagonist)
O=C(NN=Cc1cc([N+](=O)[O-])ccc1O)c1cccc2ccccc12	none (no result: APJ agonist, APJ antagonist)
CCOC(=O)c1cc(NC(=O)N(CC)C2CCCCC2)c(C)nc1C	none
CCCN(CCC)c1nc(-c2ccccn2)nc2ccccc12	APJ antagonist 41 | APJ antag confirm 80
O=C(c1ccc(Br)o1)N1CCN(C/C=C/c2ccccc2)CC1	none
C/C=C/c1cccc(-c2nc(C(=O)N3CCCCC3)cc3c2[C@@H](CCO)N(C(=O)NC(C)C)C3)c1	none (no result: CCR6 antagonist, APJ agonist, Beta2AR agonist, APJ antagonist)
Nc1nc(CSc2ccccc2)nc(N2CCCCC2)n1	none
O=c1n(Cc2ccccc2F)c2ccccc2n1Cc1ccccc1F	none
Cc1ccc(C)c(-c2cc(C(=O)NNC(=S)NCC(C)C)c3ccccc3n2)c1	APJ antagonist 44.7 | APJ antag confirm inactive
O=C(O)c1ccc(CNC(=O)C2CCN(S(=O)(=O)c3cccs3)CC2)cc1	none (no result: CCR6 antagonist, APJ agonist, Beta2AR agonist, APJ antagonist)
CNc1ccc(/C=C(\C#N)c2ccccn2)cc1[N+](=O)[O-]	none
O=S(=O)(O)c1cc(O)c2c(O)c(N=Nc3cc(Cl)ccc3O)c(S(=O)(=O)O)cc2c1	CCR6 antagonist 60, APJ antagonist 40 | APJ antag confirm 70
Cc1ccc(O)c(-c2cc(C(=O)NCc3ccc4c(c3)OCO4)[nH]n2)c1	APJ antagonist 45 | APJ antag confirm inactive
COc1cc(/C=C2/SC(=S)N(Cc3ccccc3)C2=O)ccc1O	CCR6 antagonist 59, APJ antagonist 47 | APJ antag confirm 103
COc1cc(/C=C(\C#N)C(=O)c2ccc(O)c(O)c2)cc(I)c1O	CCR6 antagonist 57, APJ antagonist 42 | APJ antag confirm 60
CCOC(=O)c1nc(C)nc(Sc2n[nH]c(-c3cc(C(F)(F)F)cc(C(F)(F)F)c3)n2)c1C	none
Cc1ccc(C(=O)Sc2cccccc2=O)cc1	CCR6 antagonist 92, EBI2 antag 67, CXCR6 inh 84, APJ antagonist 85 | APJ antag confirm 102
O=c1[nH]n2c(=O)c3c([nH]c2c1N=Nc1cccc(Cl)c1)CCC3	none (no result: APJ agonist, APJ antagonist)
O=C(c1ccc(-n2cncn2)c2ccoc12)N1CCOCC1	none (no result: CCR6 antagonist, APJ agonist, Beta2AR agonist, APJ antagonist)
C/C(=N\NC(=S)Nc1cccc(C)c1)c1ccccc1	CCR6 antagonist 52.9, APJ antagonist 43.5 | APJ antag confirm 91.0
COc1cc(/C=C2\SC(=S)N(NC(=O)c3ccccc3OC)C2=O)ccc1O	CCR6 antagonist 66, CXCR6 inh 50, APJ antagonist 66 | APJ antag confirm 100
COc1cc(/C=C2\SC(=S)N(NS(=O)(=O)c3ccccc3)C2=O)ccc1O	APJ antagonist 41 | APJ antag confirm 73
c1ccc(-c2nc(N3CCCCCC3)c3ccccc3n2)nc1	APJ antagonist 49 | APJ antag confirm 62
COc1ccc(C(=O)C2CCCN(C(=O)c3csc(SC)n3)C2)cc1F (centres undefined)	none (no result: CCR6 antagonist, APJ agonist, Beta2AR agonist, APJ antagonist)
COc1ccc(/C=C/C(=O)NC(=S)NNC(=O)c2c(-c3ccccc3)noc2C)cc1	APJ antagonist 43.4 | APJ antag confirm 91.6
CC(CCN1CCC(n2nccc2NC(=O)c2ccccc2Cl)CC1)c1ccccc1 (centres undefined)	none
C=CCNc1nc(NCCOC)c2sc(-c3ccccc3)cc2n1	none (no result: CCR6 antagonist, APJ agonist, Beta2AR agonist, APJ antagonist)
COc1ccc(C2/C=C\CN(C(=O)OCc3ccccc3)CC(=O)N2Cc2ccc(F)cc2)cc1 (centres undefined)	none
O=C1C2C3C=CC(C3)C2C(=O)N1/N=C/c1cc(Br)cc([N+](=O)[O-])c1O (centres undefined)	CCR6 antagonist 54.3, APJ antagonist 42.0 | APJ antag confirm 52.3
Oc1ccc(COCc2ccccc2)c2cccnc12	none
C/C(=N\NC(=O)c1cc(Br)ccc1O)c1ccccn1	CCR6 antagonist 54.1, APJ antagonist 44.1 | APJ antag confirm inactive
CCS(=O)(=O)N1CCC(C(=O)Nc2ccc3c(c2)CCC3)CC1	none
CCOC(=O)c1c(C)nc2sc(C(=O)Nc3ccc(C(C)=O)cc3)c(N)c2c1-c1ccc(OC)cc1	APJ antagonist 51.1 | APJ antag confirm inactive
CCOc1ccc(CCNC(=O)c2cccnc2N2CCCC2)cc1OCC	APJ antagonist 58 | APJ antag confirm 52
O=C1c2cccc3c(Nc4ccccc4Cl)c([N+](=O)[O-])cc(c23)C(=O)N1CCO	CCR6 antagonist 65, CXCR6 inh 40, APJ antagonist 53 | APJ antag confirm 84
O=C(NCc1ccccc1Cl)C1=CC=CN2CCS(=O)(=O)N=C12	none
CC(=O)NCCNc1nc2cc(-c3cscc3C)sc2c(=O)n1C	none (no result: CCR6 antagonist, APJ agonist, Beta2AR agonist, APJ antagonist)
Cc1ccc(C)c(S(=O)(=O)Nc2ccc(O)c(C(=O)O)c2)c1	APJ antagonist 47.8 | APJ antag confirm inactive
Cn1cccc1Cc1nnc(SCC(=O)NCc2ccc(F)cc2)n1-c1ccc(F)cc1	APJ antagonist 58 | APJ antag confirm inactive
O=C1/C(=C\c2cccc(O)c2O)SC(=S)N1Cc1ccccc1	APJ antagonist 42 | APJ antag confirm 68
